Measurements from ChEMBL document CHEMBL3112469, “Substituted 2-phenylimidazopyridines: a new class of drug leads for human African trypanosomiasis” (J Med Chem, 2014).
pEC50: −log10 of the molar value.

Legend:
L6 = assay: Cytotoxicity against rat L6 cells after 48 hrs by Alamar Blue assay; type: cell-based; settings: l6, 48 h
[1] = tested on: Trypanosoma brucei brucei; assay: Antiparasitic activity against Trypanosoma brucei brucei BF427 assessed as growth inhibition by Alamar Blue assay; type: functional, organism-based
How it was run: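 Bloodstream-form T. brucei brucei BF427 grown with serial compound dilutions, each tested in triplicate. Growth quantified with AlamarBlue. Pentamidine isothionate included in every assay as positive control.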

HepG2 = assay: Cytotoxicity against human HepG2 cells after 48 hrs by Alamar Blue assay; type: cell-based; settings: hepg2, 48 h
[2] = Cytotoxicity against human CRL8155 cells after 48 hrs by Alamar Blue assay; type: cell-based; settings: crl8155, 48 h

| SMILES | CC50 (L6) | pEC50 [1] | CC50 (HepG2) | CC50 [2] |
| --- | --- | --- | --- | --- |
| O=C(Nc1ccc(F)c(-c2nc3cc(-c4cnc(Cl)nc4)cnc3[nH]2)c1)N1CCCC1 | 14.3 µM | 7.40 | – | – |
| O=C(Nc1ccc(F)c(-c2nc3cccnc3[nH]2)c1)c1ccco1 | – | 6.70 | – | – |
| Cc1cccc(C(=O)Nc2ccc(Cl)c(-c3nc4ccccc4o3)c2)c1 | – | < 4.70 | – | – |
| CC(=O)N(C(=O)c1ccco1)c1ccc(F)c(-c2nc3ncccc3o2)c1 | – | 6.30 | – | – |
| O=C(Nc1ccc(Cl)c(-c2nc3ncccc3o2)c1)c1cccs1 | > 50 µM | 5.82 | – | – |
| O=C(Nc1ccc(F)c(-c2nc3ncccc3o2)c1)c1cc2ccccc2o1 | > 50 µM | < 5.00 | – | – |
| Cn1cncc1C(=O)Nc1ccc(F)c(-c2nc3ncccc3o2)c1 | > 50 µM | < 4.70 | – | – |
| O=C(Nc1ccc(F)c(-c2nc3cc(-c4cccnc4)cnc3[nH]2)c1)N1CCCC1 | – | 8.30 | > 50 µM | 14 µM |
| COc1ccccc1-c1cnc2[nH]c(-c3cc(NC(=O)N4CCCC4)ccc3F)nc2c1 | – | 8.30 | > 50 µM | 13 µM |
| O=C(Nc1ccc(F)c(-c2nc3cc(F)cnc3[nH]2)c1)c1ccco1 | – | 6.70 | – | – |
| O=C(Nc1ccc(Cl)c(-c2nc3ccccc3o2)c1)c1ccccc1 | – | < 4.70 | – | – |
| O=C(Nc1ccc(F)c(-c2nc3ccc(Cl)nc3[nH]2)c1)c1ccco1 | – | 5.00 | – | – |
| Nc1ccc(Cl)c(-c2nc3ncccc3o2)c1 | – | < 4.70 | – | – |
| Nc1cccc(-c2cnc3[nH]c(-c4cc(NC(=O)N5CCCC5)ccc4F)nc3c2)c1 | – | 8.00 | 40 µM | 5 µM |
| O=C(Nc1ccc(F)c(-c2nc3cnccc3o2)c1)c1ccco1 | – | < 4.70 | – | – |
| Cc1ccc(C(=O)Nc2ccc(F)c(-c3nc4ncccc4o3)c2)o1 | > 50 µM | 6.70 | – | – |
| O=C(Nc1ccc(Cl)c(-c2nc3ncccc3o2)c1)N1CCCCC1 | – | 5.72 | – | – |
| CN(C(=O)c1ccco1)c1ccc(F)c(-c2nc3ncccc3o2)c1 | > 50 µM | < 5.00 | – | – |
| CC(C)NC(=O)Nc1ccc(Cl)c(-c2nc3ncccc3o2)c1 | > 50 µM | 6.00 | – | – |
| N=C(N)c1ccc(OCCCCCOc2ccc(C(=N)N)cc2)cc1 [PENTAMIDINE] | – | 8.76 | – | – |
| O=C(Nc1ccc(-c2ccc(F)c(F)c2)c(-c2nc3ncccc3o2)c1)c1ccco1 | > 50 µM | < 4.30 | – | – |
| COc1ncc(-c2cnc3[nH]c(-c4cc(NC(=O)N5CCCC5)ccc4F)nc3c2)cn1 | – | 7.22 | 9.8 µM | 3.9 µM |
| O=C(Nc1ccc(Cl)c(-c2nc3ccccc3o2)c1)c1ccccc1F | – | < 4.70 | – | – |

| SMILES | CC50 (L6) | pEC50 [1] | CC50 (HepG2) | CC50 [2] |
| --- | --- | --- | --- | --- |
| O=C(Nc1ccc(Cl)c(-c2nc3ncccc3o2)c1)c1ccccc1 | > 50 µM | 5.15 | – | – |
| COc1ccc(NC(=O)c2ccco2)cc1-c1nc2ncccc2o1 | > 50 µM | < 5.00 | – | – |
| CCN(CC)CCCC(C)Nc1c2ccc(Cl)cc2nc2ccc(OC)cc12 (stereo not given) [QUINACRINE] | – | – | 9.78 µM | 3.92 µM |
| O=C(Nc1ccc(F)c(-c2nc3ncccc3o2)c1)c1cnco1 | > 50 µM | 5.72 | – | – |
| CN1CCN(C(=O)c2cc(NC(=O)c3ccco3)ccc2Cl)CC1 | – | < 4.70 | – | – |
| O=C(Nc1ccc(F)c(-c2nc3ncc(Br)cc3o2)c1)c1ccco1 | > 50 µM | 6.64 | – | – |
| Fc1ccc(NC(=S)c2ccco2)cc1-c1nc2ncccc2o1 | > 50 µM | 6.39 | – | – |
| O=C(Nc1ccc(F)c(-c2nc3ncccc3o2)c1)c1ccco1 | > 50 µM | 6.92 | – | – |
| O=C(Nc1ccc(F)c(-c2nc3cc(-c4ccccc4Cl)cnc3[nH]2)c1)N1CCCC1 | – | 8.30 | – | – |
| CNC(=O)Nc1ccc(F)c(-c2nc3ncccc3o2)c1 | > 50 µM | 5.42 | – | – |
| Cn1cccc1C(=O)Nc1ccc(F)c(-c2nc3ncccc3o2)c1 | > 50 µM | 5.96 | – | – |
| COc1cc([C@@H]2c3cc4c(cc3[C@H](O)[C@H]3COC(=O)[C@H]23)OCO4)cc(OC)c1OC [PODOFILOX] | 0.014 µM | – | – | – |
| COc1ccc(-c2cnc3nc(-c4cc(NC(=O)c5ccco5)ccc4F)oc3c2)cc1 | – | 6.77 | – | – |
| O=C(Nc1ccc(F)c(-c2nc3c(Cl)ccnc3[nH]2)c1)c1ccco1 | – | 6.92 | – | – |
| O=C(Nc1ccc(F)c(-c2nc3ncccc3o2)c1)c1cccnc1 | > 50 µM | 5.15 | – | – |
| N#Cc1cnc2nc(-c3cc(NC(=O)c4ccco4)ccc3F)oc2c1 | > 50 µM | 6.42 | – | – |
| O=C(Nc1ccc(-c2ccncc2)c(-c2nc3ncccc3o2)c1)c1ccco1 | – | < 4.70 | – | – |
| O=C(Nc1ccc(F)c(-c2nc3cc(-c4cccs4)cnc3[nH]2)c1)N1CCCC1 | – | 8.40 | – | 9 µM |
| O=C(Nc1ccc(F)c(-c2nc3ncccc3o2)c1)c1ccoc1 | > 50 µM | 6.82 | – | – |
| CC(=O)c1cccc(-c2cnc3[nH]c(-c4cc(NC(=O)N5CCCC5)ccc4F)nc3c2)c1 | – | 8.52 | – | – |
| O=C(Nc1ccc(Cl)c(C(=O)N2CCNCC2)c1)c1ccco1 | – | < 4.70 | – | – |
| O=C(Nc1ccc(F)c(-c2nc3ncc(-c4ccc(-c5ccccc5)cc4)cc3o2)c1)c1ccco1 | > 50 µM | 6.38 | – | – |
| O=C(Nc1ccc(F)c(-c2nc3ncc(-c4cccc(Cl)c4)cc3o2)c1)c1ccco1 | > 50 µM | 7.30 | – | – |

| SMILES | CC50 (L6) | pEC50 [1] | CC50 (HepG2) | CC50 [2] |
| --- | --- | --- | --- | --- |
| Cc1ccoc1C(=O)Nc1ccc(F)c(-c2nc3ncccc3o2)c1 | > 50 µM | 7.00 | – | – |
| Cc1ccc(NC(=O)c2ccco2)cc1-c1nc2ncccc2o1 | > 50 µM | 6.37 | – | – |
| O=C(Nc1ccc(Cl)c(-c2nc3ccccc3o2)c1)C1CCCCC1 | – | < 4.70 | – | – |
| CC(=O)Nc1ccc(F)c(-c2nc3ncccc3o2)c1 | > 50 µM | < 4.70 | – | – |
| O=C(Nc1ccc(F)c(-c2nc3ncccc3o2)c1)c1cnccn1 | > 50 µM | 6.05 | – | – |
| O=C(Nc1ccc(F)c(-c2nc3ncccc3o2)c1)C1CCCO1 (stereo not given) | – | < 5.00 | – | – |
| O=C(Nc1ccc(Cl)c(-c2nc3ccccc3o2)c1)c1cccc(F)c1 | – | < 4.70 | – | – |
| O=C(Nc1ccc(-c2ccc(F)cc2)c(-c2nc3ncccc3o2)c1)c1ccco1 | > 50 µM | < 4.30 | – | – |
| CN(C)C(=O)Nc1ccc(Cl)c(-c2nc3ncccc3o2)c1 | > 50 µM | 6.40 | – | – |
| O=S(=O)(Nc1ccc(Cl)c(-c2nc3ncccc3o2)c1)c1ccccc1 | > 50 µM | < 4.70 | – | – |
| O=C(Nc1ccc(Cl)c(-c2nc3ccccc3o2)c1)c1ccco1 | – | < 4.70 | – | – |
| Cc1cc(-c2cnc3[nH]c(-c4cc(NC(=O)N5CCCC5)ccc4F)nc3c2)ccc1F | – | 7.70 | – | > 50 µM |
| CS(=O)(=O)Nc1ccc(Cl)c(-c2nc3ncccc3o2)c1 | > 50 µM | 5.21 | – | – |
| O=C(Nc1ccc(F)c(CNc2ccc(Cl)cn2)c1)c1ccco1 | – | < 5.00 | – | – |
| Cc1ccccc1C(=O)Nc1ccc(Cl)c(-c2nc3ccccc3o2)c1 | – | < 4.70 | – | – |
| O=C(Nc1ccc(Cl)c(C(=O)N2CCOCC2)c1)c1ccco1 | – | < 4.70 | – | – |
| Fc1ccc(NCc2ccccc2)cc1-c1nc2ncccc2o1 | – | < 4.70 | – | – |
| Fc1ccc(N(Cc2ccccc2)Cc2ccccc2)cc1-c1nc2ncccc2o1 | > 50 µM | 5.96 | – | – |
| O=C(Nc1ccc(F)c(C(=O)Nc2ccc(Cl)cn2)c1)c1ccco1 | – | 5.15 | – | – |
| O=C(Nc1ccccc1)Nc1ccc(Cl)c(-c2nc3ncccc3o2)c1 | > 50 µM | 4.92 | – | – |
| N#Cc1ccc(NC(=O)c2ccco2)cc1-c1nc2ncccc2o1 | > 50 µM | 6.40 | – | – |
